From PubChem
Shown are actives, neighbours in structure and some others; about 2.3% of the full set was active somewhere.
TRPC6 act = mouse TRPC6 channel activation. Q61143. HEK293-TRPC6 membrane potential dye fluorescence; hits give high values. B-score at 10 µM. hit rate 0.13% among 310,000;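 active = B-score of the integrated fluorescence ratio above library mean plus 3 SD, and starting fluorescence ratio within library mean plus 5 SD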;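 also: higher score means more depolarization so channel activation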
Target sequence (Q61143 whole entry, looked up): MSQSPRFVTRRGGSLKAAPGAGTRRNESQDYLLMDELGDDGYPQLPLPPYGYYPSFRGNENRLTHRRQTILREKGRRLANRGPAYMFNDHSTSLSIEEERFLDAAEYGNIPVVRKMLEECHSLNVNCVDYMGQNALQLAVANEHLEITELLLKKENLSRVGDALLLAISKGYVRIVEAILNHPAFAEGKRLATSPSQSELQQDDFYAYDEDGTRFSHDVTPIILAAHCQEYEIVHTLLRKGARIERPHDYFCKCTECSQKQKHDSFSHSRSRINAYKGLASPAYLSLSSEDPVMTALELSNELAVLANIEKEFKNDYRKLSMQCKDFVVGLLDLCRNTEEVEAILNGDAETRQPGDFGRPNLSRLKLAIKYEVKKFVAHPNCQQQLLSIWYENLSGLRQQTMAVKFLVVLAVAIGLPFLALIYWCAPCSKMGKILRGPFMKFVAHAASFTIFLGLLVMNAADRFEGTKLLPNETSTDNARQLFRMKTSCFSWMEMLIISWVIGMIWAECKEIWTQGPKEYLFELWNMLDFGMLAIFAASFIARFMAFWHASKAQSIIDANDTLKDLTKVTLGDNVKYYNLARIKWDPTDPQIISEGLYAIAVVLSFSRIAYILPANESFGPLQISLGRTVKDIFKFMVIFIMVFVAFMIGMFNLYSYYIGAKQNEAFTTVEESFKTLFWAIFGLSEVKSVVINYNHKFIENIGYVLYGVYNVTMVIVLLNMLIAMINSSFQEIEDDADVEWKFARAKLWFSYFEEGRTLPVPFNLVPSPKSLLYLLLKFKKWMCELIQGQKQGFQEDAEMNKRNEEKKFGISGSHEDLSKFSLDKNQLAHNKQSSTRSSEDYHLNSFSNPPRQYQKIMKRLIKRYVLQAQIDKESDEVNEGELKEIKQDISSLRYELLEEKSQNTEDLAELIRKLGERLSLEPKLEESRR
TRPC4 block = inhibitors of mouse TRPC4 channel; Q9QUQ5; HEK293 TRPC4beta/mu-opioid, DAMGO-evoked Fluo4 calcium flux; hits give low values; B-score at 10 µM; hit rate 0.39% among 300,000; AID 2247;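 active = B-score over 3 SD under the library average, no early fluorescence shift, positive overall ratio signal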
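Material: HEK293 cells with stable TRPC4beta plus mu-opioid receptor expression / Probe or stimulus: DAMGO in two steps, submaximal then maximal / Compound: single concentration per test compound / Technique: kinetic Fluo4 fluorescence imaging of calcium influx / Read-out: per-well B score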
TRPC4 potent = TRPC4 (mouse) allosteric potentiation | hit rate 0.42% among 310,000 | B-score at 10 µM | HEK293 TRPC4beta/mu-opioid, DAMGO EC20, Fluo-4 Ca2+ flux; hits give high values | Q9QUQ5 | AID 2227;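 active = B-score of calcium response area above 5 SD of library B-scores, with initial fluorescence ratio within 5 SD of library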;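 also: B-score of integrated fluorescence ratio over time as area under calcium response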
TRPC4 act = opens the mouse TRPC4 cation channel | HEK293 TRPC4beta/mu-opioid, Fluo4 calcium fluorescence; hits give high values | B-score at 10 µM | AID 2237 | hit rate 0.49% among 310,000;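 active = B-score above 5 SD of library B-scores, and initial fluorescence ratio not above library mean plus 5 SD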;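 also: positive B-score marks a calcium rise read as TRPC4 activation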
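Technique: kinetic Fluo4 calcium fluorescence; Test system: TRPC4beta and mu-opioid receptor HEK293 stable cells; Measure: B-scored integrated calcium fluorescence ratio; Benchmarks: low control buffer alone, high control maximal DAMGO; Schedule: 45 min room-temperature Fluo4 loading, 110 s read.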
Yeast superoxide = yeast age-related superoxide inhibition as caloric restriction mimetic; S. cerevisiae aged cells, superoxide DHE fluorescence; hits give low values; superoxide response (% of plate mean), % at 10 µM; hit rate 0.18% among 330,000; AID 2690;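 active = superoxide response under a set limit, about three screen SD below normal, cut at about 65% in these data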;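 also: yeast aged for seven days with compound at 30 °C before DHE staining; 100% = average MFI of all compound-treated wells on the plate with controls excluded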
TRPC6 inhibitor = mouse TRPC6 channel inhibition. Q61143. HEK293-TRPC6, membrane potential dye, ACh-evoked depolarization; hits give low values. B-score at 10 µM. hit rate 1.1% among 310,000;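 active = B-score under library mean minus 3 SD, initial fluorescence not abnormally high, positive integrated signal ratio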;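 also: B-score derived from integrated fluorescence ratio over the kinetic read; more negative B-score means stronger inhibition of depolarization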
TRPC4 spec 2 = second check of whether TRPC6 inhibitors also affect mouse TRPC4 | inhibition, % at 10 µM | HEK293 TRPC4/MOR, membrane potential dye fluorescence; channel activated by saturating DAMGO dose | shares compounds with TRPC6 inhibitor | AID 2776 | hit rate 42% among 920;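 active = compounds whose fluorescence signal differed from control wells by over 3 SD, either direction, in both duplicate plates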
TRPC4 spec = selectivity of TRPC6 inhibitors: effect on mouse TRPC4 | shares compounds with TRPC6 inhibitor | HEK293 TRPC4/mu-opioid, membrane potential fluorescence | activity change, negative = inhibition, % at 10 µM | hit rate 61% among 920;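 active = rise or fall in signal beyond 3 SD of buffer-only wells in both replicate plates, either sign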;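 also: integrated kinetic ratio of fluorescence range over baseline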
HEK293 MPD ctr 2-1 = second counter-screen for TRPC6 inhibitors: parental HEK293 cells; signal change vs control, % at 10 µM; parental HEK293 membrane potential dye fluorescence; maximal acetylcholine challenge after compound addition; hit rate 31% among 920; AID 2779; shares compounds with TRPC6 inhibitor;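 active = membrane potential signal moving either way by over 3 SD of the maximum-effect control, in both duplicate plates, meaning non-specific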
HEK293 MPD ctr-1 = counter-screen for TRPC6 inhibitors: effect in parental HEK293 cells | shares compounds with TRPC6 inhibitor | parental HEK293 membrane potential dye fluorescence | membrane potential signal change, % at 10 µM | hit rate 60% among 920;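 active = membrane potential signal shifting up or down by more than 3 SD of buffer-only wells, on both duplicate plates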
HEK293 MPD ctr-2 = counter-screen for TRPC6 modulators: effect in parental HEK293 cells; membrane potential signal change, % at 10 µM; hit rate 51% among 2,400; membrane potential dye fluorescence; shares compounds with TRPC6 inhibitor;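 active = membrane potential signal moves up or down beyond 5 SD from buffer-only wells, on both duplicate plates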
HEK293 MPD ctr 2-2 = second check of TRPC6 modulator effects in parental HEK293 cells | shares compounds with TRPC6 inhibitor | membrane potential dye fluorescence; after compound, maximal acetylcholine stimulation | inhibition, % at 10 µM | hit rate 14% among 2,400 | AID 488926;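 active = membrane potential signal drops by more than 5 SD from the mean control signal, in both duplicate plates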;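 also: plate controls were acetylcholine ECmax control wells for no effect and buffer only wells for full effect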
TRPC4/MOR mod = mouse TRPC4 off-target activity of TRPC6 modulators | percent change from control (negative = decrease, positive = increase), % at 10 µM | HEK293 TRPC4/mu-opioid, membrane potential fluorescence | hit rate 69% among 2,400 | shares compounds with TRPC6 inhibitor;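 active = membrane potential signal moved up or down beyond 5 SD of buffer control wells, in both duplicate plates, actives on both sides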;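 also: plate controls were assay buffer wells for no effect and DAMGO maximal-effect wells for full effect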
TRPC4 ctr inh 2 = second selectivity test of TRPC6 modulators against mouse TRPC4; shares compounds with TRPC6 inhibitor; HEK293 TRPC4/mu-opioid, membrane potential dye fluorescence; stimulated with maximal-effect DAMGO; inhibition, % at 10 µM; hit rate 55% among 2,400; AID 488928;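 active = drop in membrane potential signal beyond 5 SD of the control wells in both duplicate plates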;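 also: TRPC4 counter screen for TRPC6 hits run under conditions tuned for TRPC6 not TRPC4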
TRPC6 block conf = mouse TRPC6 inhibitor confirmation; shares compounds with TRPC6 inhibitor; HEK293-TRPC6, membrane potential dye, ACh-evoked depolarization; inhibition, % at 10 µM; hit rate 43% among 3,300; AID 488960;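 active = fluorescence ratio falls more than 5 SD below the full-stimulation control mean, in both duplicate runs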;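 also: integrated fluorescence ratio of peak minus minimum over baseline after agonist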
TRPC6 act confirm = mouse TRPC6 activator confirmation; shares compounds with TRPC6 inhibitor; HEK293-TRPC6 membrane potential dye fluorescence, FDSS; activation, % at 10 µM; hit rate 11% among 2,800; AID 488961;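 active = ratio signal rise beyond 5 SD above unstimulated control wells' mean, seen in both duplicate runs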;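 also: plate controls were buffer EC0 wells for no effect and acetylcholine ECmax response for full effect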
The depositor's hits bear a star; i = inactive; · = no result shown.

SMILES | TRPC6 act | TRPC4 block | TRPC4 potent | TRPC4 act | Yeast superoxide | TRPC6 inhibitor | HEK293 MPD ctr-2 | HEK293 MPD ctr 2-2 | TRPC4/MOR mod | TRPC4 ctr inh 2 | TRPC6 block conf | others
O=c1[nH]c2ccc(S(=O)(=O)N3CCN(c4ccccc4F)CC3)cc2s1 | i | i | i | i | 111.0 | -7.99* | · | · | · | · | i | TRPC4 spec 2=i;TRPC4 spec=0.3%*;HEK293 MPD ctr 2-1=225.5%*;HEK293 MPD ctr-1=i;TRPC6 act confirm=i
COc1ccc(-c2nc(-c3cccs3)c(-c3cccs3)[nH]2)cc1OC | i | i | i | i | 94.8 | -5.52* | i | i | i | i | i | TRPC6 act confirm=i
COc1ccc(N(CC(=O)NCCSCc2ccc(C)cc2)S(=O)(=O)c2ccccc2)cc1 | i | i | i | i | 94.2 | i | · | · | · | · | ·
c1cc2c(cc1C1CCCCC1)c1c3n2CCN=C3CCC1 | i | i | i | i | 88.2 | i | · | · | · | · | ·
c1cc2c3c(cccc3c1)NC1(CCC3(CC1)Nc1cccc4cccc(c14)N3)N2 | i | i | i | i | 84.2 | -6.86* | · | · | · | · | i | TRPC4 spec 2=i;TRPC4 spec=-21.8%*;HEK293 MPD ctr 2-1=i;HEK293 MPD ctr-1=-239.5%*;TRPC6 act confirm=i
CCOC(=O)c1c(C)[nH]c(C)c1S(=O)(=O)N(C)CC(=O)Nc1ccccc1F | i | i | i | i | 103.9 | i | · | · | · | · | ·
O=C(CN(C(=O)CCC(=O)Nc1nccs1)c1ccc2c(c1)OCO2)NCc1ccccc1 | i | i | i | i | 92.7 | i | · | · | · | · | ·
Cc1ccc(NC(=O)CSc2nnc(CNC(=O)c3ccco3)n2C)cc1 | i | i | i | i | 93.6 | i | · | · | · | · | ·
CCN(CC)CCCNC1=C(Cl)C(=O)c2ccccc2C1=O | i | i | i | i | 165.0 | -6.19* | -180.5%* | i | -30.5%* | 47.0%* | 49.5%* | TRPC6 act confirm=i
CN(CC(=O)NC1CCN(Cc2ccccc2)CC1)S(=O)(=O)c1ccc2c(c1)c(=O)n(C)c(=O)n2C | i | i | i | i | 83.8 | -6.05* | i | i | -11.0%* | i | i | TRPC6 act confirm=i
COc1ccc(CCN(C)C(=O)c2cnc(C)cn2)cc1OC | i | i | i | i | 96.2 | i | · | · | · | · | ·
NS(=O)(=O)c1ccc(CCNC(=O)NC2(C(F)(F)F)Oc3ccccc3O2)cc1 | i | i | i | i | 105.1 | -5.74* | i | i | i | i | i | TRPC6 act confirm=i
NS(=O)(=O)c1ccc(CCNCc2ccccc2OCc2ccc(Cl)cc2)cc1 | i | -5* | i | i | 105.8 | -6.82* | · | · | · | · | 61.5%* | TRPC4 spec 2=30.5%*;TRPC4 spec=i;HEK293 MPD ctr 2-1=i;HEK293 MPD ctr-1=2.1%*;TRPC6 act confirm=i
